Data reported in ChEMBL document CHEMBL1255437, “Involvement of the beta subunit of RNA polymerase in resistance to streptolydigin and streptovaricin in the producer organisms Streptomyces lydicus and Streptomyces spectabilis” (2010).
≈ marks a conversion by molar mass, not a printed value.

Legend:
Streptomyces spectabilis = experiment: Antimicrobial activity against Streptomyces spectabilis NRRL 2494 after 5 to 7 days
Streptomyces albus [1] = experiment: Antimicrobial activity against transconjugant Streptomyces albus carrying pEM4T-Sbeta206 with RNA polymerase beta subunit A471S mutant after 5 to 7 days; assay type: functional
Outline: (§1)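 MIC by agar dilution. Spore suspensions were replica plated with a plate replicator onto Bennet's agar containing a range of streptolydigin or streptovaricin concentrations, then incubated 5 to 7 days at 30°C. Recombinant S. albus strains carried pEM4T-derived plasmids introduced by conjugation from E. coli ET12567(pUB307); producer strains and host S. albus J1074 were tested the same way.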

Streptomyces albus [2] = experiment: Antimicrobial activity against transconjugant Streptomyces albus carrying pEM4T-Sbeta' after 5 to 7 days; assay type: functional
Outline: as §1

Streptomyces albus [3] = experiment: Antimicrobial activity against transconjugant Streptomyces albus carrying pEM4T-Sbeta205 with RNA polymerase beta subunit S470N mutant after 5 to 7 days; assay type: functional
Outline: as §1

Streptomyces albus [4] = experiment: Antimicrobial activity against transconjugant Streptomyces albus carrying pEM4T-Abeta207 with RNA polymerase beta subunit S470N/A471S mutant after 5 to 7 days; assay type: functional
Outline: as §1

Streptomyces albus [5] = experiment: Antimicrobial activity against transconjugant Streptomyces albus carrying pEM4T-Sbeta after 5 to 7 days; assay type: functional
Outline: as §1

Streptomyces albus [6] = experiment: Antimicrobial activity against transconjugant Streptomyces albus carrying pEM4T-Sbeta105 with RNA polymerase beta subunit N474S/S475A mutant after 5 to 7 days; assay type: functional
Outline: as §1

Streptomyces albus [7] = experiment: Antimicrobial activity against transconjugant Streptomyces albus carrying pEM4T-Sbeta204 with RNA polymerase beta subunit L463I mutant after 5 to 7 days; assay type: functional
Outline: as §1

Streptomyces albus [8] = experiment: Antimicrobial activity against transconjugant Streptomyces albus carrying pEM4T-Sbeta104 with RNA polymerase beta subunit A639S mutant after 5 to 7 days; assay type: functional
Outline: as §1

Streptomyces albus [9] = experiment: Antimicrobial activity against transconjugant Streptomyces albus carrying pEM4T-CASbeta after 5 to 7 days; assay type: functional
Outline: as §1

Streptomyces albus [10] = experiment: Antimicrobial activity against transconjugant Streptomyces albus carrying pEM4T-Sbeta103 with RNA polymerase beta subunit T638K mutant after 5 to 7 days; assay type: functional
Outline: as §1

Streptomyces albus [11] = experiment: Antimicrobial activity against transconjugant Streptomyces albus carrying pEM4T-Sbeta102 with RNA polymerase beta subunit S475A mutant after 5 to 7 days; assay type: functional
Outline: as §1

Streptomyces albus [12] = experiment: Antimicrobial activity against transconjugant Streptomyces albus carrying pEM4T-Sbeta101 with RNA polymerase beta subunit N474S mutant after 5 to 7 days; assay type: functional
Outline: as §1

Streptomyces albus [13] = experiment: Antimicrobial activity against transconjugant Streptomyces albus carrying pEM4T-Sbeta100 with RNA polymerase beta subunit I467L mutant after 5 to 7 days; assay type: functional
Outline: as §1

Streptomyces albus [14] = experiment: Antimicrobial activity against transconjugant Streptomyces albus carrying pEM4T-Lbeta108 with RNA polymerase beta subunit F593Y/M594L mutant after 5 to 7 days; assay type: functional
Outline: as §1

Streptomyces albus [15] = experiment: Antimicrobial activity against transconjugant Streptomyces albus carrying pEM4T-Abeta202 with RNA polymerase beta subunit E485D mutant after 5 to 7 days; assay type: functional
Outline: as §1

Streptomyces albus [16] = experiment: Antimicrobial activity against transconjugant Streptomyces albus carrying pEM4T-Lbeta102 with RNA polymerase beta subunit D486E mutant after 5 to 7 days; assay type: functional
Outline: as §1

Streptomyces albus [17] = experiment: Antimicrobial activity against transconjugant Streptomyces albus carrying pEM4T-Lbeta' after 5 to 7 days; assay type: functional
Outline: as §1

Streptomyces albus [18] = experiment: Antimicrobial activity against transconjugant Streptomyces albus carrying pEM4T-Lbeta103 with RNA polymerase beta subunit L555V mutant after 5 to 7 days; assay type: functional
Outline: as §1

Streptomyces albus [19] = experiment: Antimicrobial activity against transconjugant Streptomyces albus carrying pEM4T-Lbeta106 with RNA polymerase beta subunit A636S mutant after 5 to 7 days; assay type: functional
Outline: as §1

Streptomyces albus [20] = experiment: Antimicrobial activity against transconjugant Streptomyces albus carrying pEM4T-Lbeta107 with RNA polymerase beta subunit L485F/D486E mutant after 5 to 7 days; assay type: functional
Outline: as §1

Streptomyces lydicus = experiment: Antimicrobial activity against Streptomyces lydicus NRRL 2433 after 5 to 7 days; assay type: functional
Outline: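 Spore suspensions replica-plated with a plate replicator onto Bennet's agar plates containing a range of streptolydigin and streptovaricin concentrations. Plates incubated 5 to 7 days at 30°C. MIC scored as growth inhibition on the solid medium. Strain NRRL2433 is the streptolydigin producer.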

Streptomyces albus [21] = experiment: Antimicrobial activity against transconjugant Streptomyces albus carrying pEM4T-Abeta203 with RNA polymerase beta subunit F484L/E485D mutant after 5 to 7 days; assay type: functional
Outline: as §1

Streptomyces albus [22] = experiment: Antimicrobial activity against transconjugant Streptomyces albus carrying pEM4T-Lbeta105 with RNA polymerase beta subunit S624A mutant after 5 to 7 days; assay type: functional
Outline: as §1

Streptomyces albus [23] = experiment: Antimicrobial activity against transconjugant Streptomyces albus carrying pEM4T-Abeta after 5 to 7 days; assay type: functional
Outline: as §1

Streptomyces albus [24] = experiment: Antimicrobial activity against transconjugant Streptomyces albus carrying pEM4T-Abeta201 with RNA polymerase beta subunit F484L mutant after 5 to 7 days; assay type: functional
Outline: as §1

Streptomyces albus [25] = experiment: Antimicrobial activity against transconjugant Streptomyces albus carrying pEM4T-Lbeta101 with RNA polymerase beta subunit L485F mutant after 5 to 7 days; assay type: functional
Outline: as §1

Streptomyces albus [26] = experiment: Antimicrobial activity against transconjugant Streptomyces albus carrying pEM4T-CALbeta after 5 to 7 days; assay type: functional
Outline: as §1

Streptomyces albus [27] = experiment: Antimicrobial activity against transconjugant Streptomyces albus carrying pEM4T-Lbeta104 with RNA polymerase beta subunit F593Y mutant after 5 to 7 days; assay type: functional
Outline: as §1

Streptomyces albus [28] = experiment: Antimicrobial activity against transconjugant Streptomyces albus J1074 after 5 to 7 days; assay type: functional
Outline: as §1

Streptomyces albus [29] = experiment: Antimicrobial activity against transconjugant Streptomyces albus carrying pEM4T-Lbeta after 5 to 7 days; assay type: functional
Outline: as §1

Streptomyces albus [30] = experiment: Antimicrobial activity against transconjugant Streptomyces albus carrying pEM4T after 5 to 7 days; assay type: functional
Outline: as §1

Streptomyces albus [31] = experiment: Antimicrobial activity against transconjugant Streptomyces albus carrying pEM4T-Lbeta100 with RNA polymerase beta subunit T458N mutant after 5 to 7 days; assay type: functional
Outline: as §1

| SMILES | MIC (Streptomyces spectabilis) [µg/mL] | MIC (Streptomyces albus [1]) [µg/mL] | MIC (Streptomyces albus [2]) [µg/mL] | MIC (Streptomyces albus [3]) [µg/mL] | MIC (Streptomyces albus [4]) [µg/mL] | MIC (Streptomyces albus [5]) [µg/mL] | MIC (Streptomyces albus [6]) [µg/mL] | MIC (Streptomyces albus [7]) [µg/mL] | MIC (Streptomyces albus [8]) [µg/mL] | MIC (Streptomyces albus [9]) [µg/mL] | MIC (Streptomyces albus [10]) [µg/mL] | MIC (Streptomyces albus [11]) [µg/mL] | MIC (Streptomyces albus [12]) [µg/mL] | MIC (Streptomyces albus [13]) [µg/mL] | also measured |
| --- | --- | --- | --- | --- | --- | --- | --- | --- | --- | --- | --- | --- | --- | --- | --- |
| CO[C@H]1/C=C/O[C@@]2(C)Oc3c(C)c(O)c4c(O)c(c(/C=N/N5CCN(C)CC5)c(O)c4c3C2=O)NC(=O)/C(C)=C\C=C\[C@H](C)[C@H](O)[C@@H](C)[C@@H](O)[C@@H](C)[C@H](OC(C)=O)[C@@H]1C [RIFAMPIN] | > 40 | 5 (≈ 6.08 µM) | 5 (≈ 6.08 µM) | 5 (≈ 6.08 µM) | 40 (≈ 48.6 µM) | 40 (≈ 48.6 µM) | 5 (≈ 6.08 µM) | 5 (≈ 6.08 µM) | 40 (≈ 48.6 µM) | 40 (≈ 48.6 µM) | 20 (≈ 24.3 µM) | 40 (≈ 48.6 µM) | 5 (≈ 6.08 µM) | 40 (≈ 48.6 µM) |  |
| CNC(=O)[C@@H](C)[C@H]1C(=O)/C(=C(O)/C=C/C(C)=C/[C@@H](C)[C@H]2O[C@@]3(C)O[C@H](C=C[C@@]34CO4)[C@@H]2C)C(=O)N1[C@@H]1CC[C@H](O)[C@H](C)O1 [STREPTOLYDIGIN] |  |  |  |  |  |  |  |  |  |  |  |  |  |  | MIC (Streptomyces albus [14]): 1 µg/mL (≈ 1.66 µM); MIC (Streptomyces albus [15]): 1 µg/mL (≈ 1.66 µM); MIC (Streptomyces albus [16]): 10 µg/mL (≈ 16.6 µM); MIC (Streptomyces albus [17]): 1 µg/mL (≈ 1.66 µM); MIC (Streptomyces albus [18]): 1 µg/mL (≈ 1.66 µM); MIC (Streptomyces albus [19]): 10 µg/mL (≈ 16.6 µM); MIC (Streptomyces albus [20]): 1 µg/mL (≈ 1.66 µM); MIC (Streptomyces lydicus): > 200 µg/mL; MIC (Streptomyces albus [21]): 9 µg/mL (≈ 15 µM); MIC (Streptomyces albus [22]): 20 µg/mL (≈ 33.3 µM); MIC (Streptomyces albus [23]): 1 µg/mL (≈ 1.66 µM); MIC (Streptomyces albus [24]): 6 µg/mL (≈ 9.99 µM); MIC (Streptomyces albus [25]): 1 µg/mL (≈ 1.66 µM); MIC (Streptomyces albus [26]): 20 µg/mL (≈ 33.3 µM); MIC (Streptomyces albus [27]): 10 µg/mL (≈ 16.6 µM); MIC (Streptomyces albus [28]): 1 µg/mL (≈ 1.66 µM); MIC (Streptomyces albus [29]): 20 µg/mL (≈ 33.3 µM); MIC (Streptomyces albus [30]): 1 µg/mL (≈ 1.66 µM); MIC (Streptomyces albus [31]): 20 µg/mL (≈ 33.3 µM) |
| COC(=O)[C@@H]1[C@H](O)[C@H](C)[C@H](O)[C@H](C)/C=C\C=C(/C)C(=O)Nc2c(C)c(OC(C)=O)c3c(c2O)C(=O)C(C)=C2OCOC(=C23)/C(C)=C/[C@@](C)(O)[C@H](O)[C@@H](C)[C@H]1O [STREPTOVARICIN] | > 200 | 80 (≈ 104 µM) | 70 (≈ 90.9 µM) | 80 (≈ 104 µM) | 200 (≈ 260 µM) | 200 (≈ 260 µM) | 70 (≈ 90.9 µM) | 70 (≈ 90.9 µM) | 200 (≈ 260 µM) | 200 (≈ 260 µM) | 200 (≈ 260 µM) | 200 (≈ 260 µM) | 200 (≈ 260 µM) | 200 (≈ 260 µM) |  |
